pKi: −log10 of the molar value.
Assays:
Mus musculus = assay: Inhibition of L687,414-induced hyperactivity in mouse at 1 mg/kg, ip dosed before test; type: functional
[1] = Stability in pH 7 buffer at 1 mg assessed as compound hydrolysis after several days at room temperature by LC/MS analysis; type: physicochemical
Salmonella typhimurium [2] = assay: Genotoxicity in Salmonella typhimurium TA100 assessed as induction of mutagenicity by measuring revertant colonies at 0.3 to 1000 ug/well incubated for 48 hrs in presence of liver S9 fraction by mini Ames test; type: toxicity, organism-based; details: salmonella enterica subsp. enterica serovar typhimurium, s9, 48 h
[3] = Unbound intrinsic clearance in human liver microsomes at 0.5 uM incubated for 4 hrs by equilibrium dialysis and LC-MS/MS method; type: ADME, microsome
Salmonella typhimurium [4] = assay: Genotoxicity in Salmonella typhimurium TA98 assessed as induction of mutagenicity by measuring revertant colonies at 0.3 to 1000 ug/well incubated for 48 hrs in presence of liver S9 fraction by mini Ames test; type: toxicity, organism-based; details: salmonella enterica subsp. enterica serovar typhimurium, s9, 48 h
MDR1 (P-gp) = assay: Efflux ratio in MDCK2-MDR1 cells at 1 uM incubated for 1 hr by LC-MS/MS method; type: ADME, cell-based, Canis lupus familiaris; details: dog, MDCK-MDR1
Summary of the method: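 MDCK II cells transfected with MDR1 (human P-gp, lowered canine P-gp) seeded on transwell inserts at 300,000 cells/cm2, media changed day 2, assayed day 4 or 5. Dosed apical or basolateral at 1 µM final (1 mM DMSO stock, 0.1% DMSO) in HBSS + glucose, duplicate, 37 °C for 1 h. Receiver and donor sampled, LC-MS/MS with buspirone internal standard; Papp from ΔQ/Δt·1/(A·C0).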

[5] = Unbound intrinsic clearance in rat liver microsomes at 0.5 uM incubated for 4 hrs by equilibrium dialysis and LC-MS/MS method; type: ADME, microsome
[6] = molecular target: T1, Sodium- and chloride-dependent glycine transporter 1 (Homo sapiens, UniProt P48067); assay: Inhibition of [3H]N-Methyl-SSR504734 binding to human recombinant GlyT1c expressed in CHO cell membranes incubated for 1 hr by liquid scintillation spectrometry
T1 sequence (P48067 whole entry): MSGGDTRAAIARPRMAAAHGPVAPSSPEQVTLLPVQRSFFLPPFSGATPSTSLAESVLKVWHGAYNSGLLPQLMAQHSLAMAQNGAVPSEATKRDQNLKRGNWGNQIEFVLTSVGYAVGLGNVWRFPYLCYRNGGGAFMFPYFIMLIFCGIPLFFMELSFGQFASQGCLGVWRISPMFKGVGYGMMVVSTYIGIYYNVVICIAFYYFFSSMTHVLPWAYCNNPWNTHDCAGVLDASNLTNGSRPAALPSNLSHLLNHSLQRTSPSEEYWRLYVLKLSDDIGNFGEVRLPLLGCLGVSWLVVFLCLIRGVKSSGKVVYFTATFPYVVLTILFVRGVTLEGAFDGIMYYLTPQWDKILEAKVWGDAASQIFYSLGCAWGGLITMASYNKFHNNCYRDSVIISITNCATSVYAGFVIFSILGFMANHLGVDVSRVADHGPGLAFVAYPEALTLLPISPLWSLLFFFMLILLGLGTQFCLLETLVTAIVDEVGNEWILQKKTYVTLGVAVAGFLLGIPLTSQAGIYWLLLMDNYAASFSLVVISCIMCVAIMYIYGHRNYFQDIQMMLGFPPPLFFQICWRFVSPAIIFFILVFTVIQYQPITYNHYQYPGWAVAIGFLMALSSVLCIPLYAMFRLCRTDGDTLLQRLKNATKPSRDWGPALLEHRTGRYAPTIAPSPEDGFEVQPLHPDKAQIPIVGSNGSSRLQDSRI

[7] = Ratio of free drug level in brain to plasma in rat; type: ADME; details: read-out: BPR

Cn1cnc(S(=O)(=O)N2C[C@H](Nc3ccc(F)c(OC(F)(F)F)c3)[C@@H](c3ccc(F)cc3)C2)c1
inhibition in vivo at 1 mg/kg (Mus musculus): 100%

Cn1cnc(S(=O)(=O)N2C[C@H]([C@@H]3CCCO3)[C@@H](Nc3cccc(OC(F)(F)F)c3)C2)c1
Stability [1]: Stable

Cn1cnc(S(=O)(=O)N2CC(Nc3ccccc3)C(c3ccccc3)C2)c1 (racemic)
Activity (Salmonella typhimurium [2]): Non-Toxic
CL free [3]: 250 mL/min/kg
Activity (Salmonella typhimurium [4]): Non-Toxic
efflux ratio at 1 h, 1 µM (MDR1 (P-gp)): 0.9
CL free [5]: 950 mL/min/kg
pKi [6]: 6.70

Cn1cnc(S(=O)(=O)N2CC(Nc3cccc(C(F)(F)F)c3)C(c3ccccc3)C2)c1 (racemic)
Activity (Salmonella typhimurium [2]): Non-Toxic
Activity (Salmonella typhimurium [4]): Non-Toxic
pKi [6]: 8.10

Cn1cnc(S(=O)(=O)N2CC(Nc3cncc(C(F)(F)F)c3)C(c3ccc(F)cc3)C2)c1 (racemic)
Activity (Salmonella typhimurium [2]): Non-Toxic
Activity (Salmonella typhimurium [4]): Non-Toxic

Cc1cccc(NC2CN(S(=O)(=O)c3cn(C)cn3)CC2c2ccccc2)c1 (racemic)
Activity (Salmonella typhimurium [2]): Non-Toxic
CL free [3]: 817 mL/min/kg
Activity (Salmonella typhimurium [4]): Non-Toxic
efflux ratio at 1 h, 1 µM (MDR1 (P-gp)): 0.9
CL free [5]: 1980 mL/min/kg
pKi [6]: 7.74 to 7.77
Kp uu [7]: 0.6

Cn1cnc(S(=O)(=O)N2CC(Nc3cccc(Cl)c3)C(c3ccc(F)cc3)C2)c1 (racemic)
Activity (Salmonella typhimurium [2]): Non-Toxic
CL free [3]: 3380 mL/min/kg
Activity (Salmonella typhimurium [4]): Non-Toxic
efflux ratio at 1 h, 1 µM (MDR1 (P-gp)): 1.1
CL free [5]: 5830 mL/min/kg
pKi [6]: 8.52
Kp uu [7]: 1.7

Cn1cnc(S(=O)(=O)N2CC(Nc3cccc(C(F)(F)F)c3)C(c3cccnc3)C2)c1 (racemic)
Activity (Salmonella typhimurium [2]): Non-Toxic
Activity (Salmonella typhimurium [4]): Non-Toxic

Cn1cnc(S(=O)(=O)N2CC(Nc3cccc(Cl)c3)C(c3cccc(F)c3)C2)c1 (racemic)
Activity (Salmonella typhimurium [2]): Non-Toxic
CL free [3]: 1450 mL/min/kg
Activity (Salmonella typhimurium [4]): Non-Toxic
efflux ratio at 1 h, 1 µM (MDR1 (P-gp)): 1
CL free [5]: 4430 mL/min/kg
pKi [6]: 7.38

Source: ChEMBL document CHEMBL4145640, “De Novo Design, Synthesis, and Biological Evaluation of 3,4-Disubstituted Pyrrolidine Sulfonamides as Potent and Selective Glycine Transporter 1 Competitive Inhibitors” (J Med Chem, 2018)
